# RBBP9 inh: inhibitors of human serine hydrolase RBBP9. O75884. recombinant RBBP9, FP-Rh probe fluorescence polarization. inhibition, % at 7.94 µM. 0.2% of 220,000 active. AID 1515;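 active = inhibition above the campaign mean of all tested compounds plus 3 SD, cut at about 14% in these data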;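 note: plate controls were DMSO wells with RBBP9 for no effect and wells lacking RBBP9 protein for full effect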
# Target sequence (O75884 whole entry, looked up): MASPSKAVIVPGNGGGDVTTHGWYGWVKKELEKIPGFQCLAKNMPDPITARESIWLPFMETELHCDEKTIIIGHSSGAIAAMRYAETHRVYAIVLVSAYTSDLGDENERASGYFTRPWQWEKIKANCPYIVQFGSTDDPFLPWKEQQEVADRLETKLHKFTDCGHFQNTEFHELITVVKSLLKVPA
#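 Measured by – fluorescence polarization · Test system – RBBP9 protein · Input – 2.5 µM RBBP9 dispensing solution, before mixing · Measure – percent inhibition from mP, scaled between DMSO and no-protein wells · Benchmarks – DMSO-treated enzyme wells and wells lacking RBBP9 · Times – preincubation 30 min plus labeling 45 min at 25 °C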
# PRMT1 FP inh: inhibitors of human PRMT1. Q99873. recombinant PRMT1, activity-based probe fluorescence polarization. inhibition, % at 2.79 µM. 1.3% of 370,000 active. AID 652257;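 active = inhibition above about 21% made by adding two undisclosed values, limit read from the data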
# Target sequence (Q99873 whole entry, looked up): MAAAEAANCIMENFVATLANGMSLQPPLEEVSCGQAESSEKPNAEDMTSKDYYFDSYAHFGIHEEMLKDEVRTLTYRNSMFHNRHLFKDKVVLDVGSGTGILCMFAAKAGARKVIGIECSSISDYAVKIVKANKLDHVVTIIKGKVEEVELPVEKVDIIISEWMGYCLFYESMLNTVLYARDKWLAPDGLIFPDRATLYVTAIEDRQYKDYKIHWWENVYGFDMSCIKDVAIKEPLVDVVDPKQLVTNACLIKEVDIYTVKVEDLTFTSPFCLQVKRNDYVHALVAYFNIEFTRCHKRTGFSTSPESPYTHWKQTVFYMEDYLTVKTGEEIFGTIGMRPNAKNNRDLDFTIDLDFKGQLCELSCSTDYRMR
# SIAE primary: inhibitors of human sialic acid acetylesterase SIAE. Q9HAT2. SIAE FP-Rh probe binding, fluorescence polarization. inhibition, % at 9.66 µM. 0.69% of 370,000 active;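 active = inhibition above a cutoff: mean of compounds within the control limits plus 3 SD of those, cut at about 17% in these data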;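 note: 0% = plate median of compound wells and 100% = probe without SIAE protein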
# GSTO1 inh: counter-screen for RBBP9 inhibitors: inhibitors of human GSTO1; recombinant GSTO1, activity-based probe fluorescence polarization; inhibition, % at 5.96 µM; 1.1% of 300,000 active; AID 1974;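 active = inhibition above the campaign mean inhibition plus 3 SD, cut at about 35% in these data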;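 note: 0% = GSTO1-1 with DMSO and 100% = wells lacking GSTO1-1 enzyme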
# PAD4 FP inh: inhibitors of human PAD4; inhibition, % at 6.36 µM; Q9UM07; recombinant PAD4, RCA probe fluorescence polarization; 0.41% of 330,000 active;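 active = percent inhibition above a cutoff equal to the mean of all tested compounds plus 3 SD, cut at about 15% in these data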;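 note: 0% = PAD4 with RCA probe and DMSO and 100% = probe without PAD4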
# PRMT1 inh conf: PRMT1 (human) inhibition, FP confirmation; shares compounds with PRMT1 FP inh; recombinant His-PRMT1, activity-based probe fluorescence polarization; inhibition, % at 2.79 µM; 42% of 3,300 active;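 active = mean inhibition across replicates above the hit cutoff derived for the earlier primary screen, cut at about 22% in these data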
# * marks the source's active call; other numbers are inactive results; nt = not tested or not shown. This is a sample that favours compounds with a hit; in the whole collection about 2.7% have one here.
SMILES,RBBP9 inh,PRMT1 FP inh,SIAE primary,GSTO1 inh,PAD4 FP inh,PRMT1 inh conf
CCOC(=O)CNC(=O)CSc1nnc(-c2ccncc2)n1-c1ccc(Cl)cc1,-1.8,2.5,2.4,1.4,2.6,nt
COCc1cc(N2CCN(C(=O)OC(C)(C)C)C[C@@H]2C)ccc1N1CC[C@@H](O)C1,nt,50.5*,14.7,nt,nt,9.2
O=c1[nH]c2cc3c(cc2cc1CN(Cc1cccnc1)Cc1nnnn1Cc1ccco1)OCCO3,-8.4,34.9*,6.9,17.0,-5.3,26.5*
CCOC(=O)c1ccc(N=c2ssnc2Cl)cc1,-6.6,77.7*,8.4,nt,nt,89.2*
COc1cc(/C=N/NC(=O)CCn2nnc3ccccc32)ccc1O,-0.3,-1.2,4.3,-0.9,-2.3,nt
CC(C)CCNC(=O)CSc1nc2ccccc2s1,-7.0,8.2,-1.1,2.9,2.1,nt
O=C1CC(N2CCN(Cc3ccc4c(c3)OCO4)CC2)C(=O)N1Cc1ccc(N2CCCC2=O)cc1 (stereo not drawn),2.5,3.1,-1.9,1.7,0.1,nt
COc1ccc(C2Nc3ccccc3C(=O)N2Cc2ccc(C)o2)cc1COc1c(C)cccc1C (stereo not drawn),nt,38.7*,-4.6,nt,nt,3.0
O=C1C=CC(=O)N1c1ccc2ccccc2c1,nt,69.9*,-2.6,nt,nt,90.2*
COc1ccc2c3c(cccc13)OC2=O,nt,2.4,0.9,5.9,0.5,nt
CON(C)C(=O)c1ccccc1N(C)C(=O)OC(C)(C)C,nt,1.1,-1.9,nt,-2.5,nt
Fc1ccc(N=c2ssnc2Cl)c(F)c1,-7.1,43.7*,3.6,5.1,-1.2,40.5*
COc1ccc(S[C@]2(C(=O)N(C)C)CC(=O)N(c3ccc(C#N)cc3)[C@@H]2c2ccc(OC)cc2)cc1,nt,4.1,-3.4,nt,nt,nt
CCOC(=O)C1=C(N)Oc2c(c(=O)[nH]c3ccccc23)C1c1ccccc1 (stereo not drawn),-2.1,58.2*,4.1,-8.4,-1.9,20.0
c1ccc(NNC2=NCCS2)cc1,nt,29.0*,-5.1,3.6,-1.9,0.7
O=C(Cc1cccs1)N=Nc1c(O)[nH]c2ccc(Br)cc12,-1.6,-4.4,-18.4,17.7,1.5,nt
O=C(CSc1nnc(-c2ccccn2)n1-c1ccccc1)Nc1ccc2c(c1)OCCO2,nt,0.1,-3.8,nt,nt,nt
CN(C)CCO[C@@H](c1ccc(Cl)cc1)c1ccccn1,nt,-3.2,-9.8,3.4,-2.8,nt
CCC(C)c1c(O)nc(SCC(=O)c2ccccc2)[nH]c1=O (stereo not drawn),-3.8,52.2*,5.4,4.7,3.0,52.2*
CCOCCCNC(=O)c1cc2c(s1)-c1ccccc1SC2,nt,40.2*,-14.8,-10.3,5.3,14.5
CCCC(=O)OCCNc1cc(Sc2nccn2C)c2nonc2c1[N+](=O)[O-],-1.6,71.9*,4.3,13.0,1.9,40.0*
Cc1nn(-c2nc3ccccc3n2Cc2ccccc2)c2c1C(=O)CC(C)(C)C2,3.5,-0.2,-2.9,1.4,-0.7,nt
O=c1c(-c2ccco2)nc2ccccc2n1C(c1ccccn1)c1nc2ccccc2[nH]1 (stereo not drawn),nt,56.8*,5.2,nt,nt,11.7
CC(=O)c1c(N2CCN(C)CC2)nc(=S)n(Cc2ccccc2)c1C,-0.8,38.5*,0.7,1.6,-0.9,-4.6
Cc1nn(C(C)c2n[nH]c(=S)n2-c2ccc(F)cc2)c(C)c1[N+](=O)[O-] (stereo not drawn),-3.6,2.5,1.6,1.0,-2.6,nt
SMILES,RBBP9 inh,PRMT1 FP inh,SIAE primary,GSTO1 inh,PAD4 FP inh,PRMT1 inh conf
O=C1CC[C@@H]2CC3(C[C@@H]4CCN1[C@H]24)Nc1ccccc1NC3=NC1CCCCC1 (stereo partly drawn),nt,-1.6,2.9,nt,nt,nt
Cc1cc(C2=NNC(=NC3CC3)SC2)c(C)n1-c1ccccc1F,1.5,36.4*,0.8,1.2,-7.4,14.3
O=[N+]([O-])c1c(Nc2cccc(O)c2)cc(Cl)c2nonc12,nt,60.2*,-3.3,4.8,3.2,57.8*
CC(C)c1nc2sc3c(=O)[nH]c(=S)[nH]c3c2c2c1CCC2,-3.7,nt,nt,nt,nt,nt
COc1ccc2cc(C3CC(c4ccco4)=NN3S(=O)(=O)c3ccccc3)c(Cl)nc2c1 (stereo not drawn),-8.8,29.4*,-1.2,-8.4,-0.6,1.6
Cc1ccc(Cn2c(C(C)Nc3nc(-c4ccc(F)cc4)cs3)nc3cc(C(F)(F)F)ccc32)cc1 (stereo not drawn),nt,-0.2,-0.5,1.1,-0.6,nt
COc1ccc(C(=O)C[n+]2cc(-c3ccc(OC)cc3)n3c2CCCC3)cc1,-3.1,-1.5,1.9,-4.7,-0.8,nt
O=c1cc(N2CCc3ccccc3C2)[nH]c(=O)n1Cc1ccc(F)cc1,-11.4,-1.1,1.9,-0.3,2.2,nt
CCc1c(O)nc(SCC(=O)Nc2ccc(Br)cc2)n(-c2ccc(C)cc2)c1=O,nt,45.4*,0.5,-1.9,-6.8,33.1*
CC(C)(CCC(=S)N1CCOCC1)C1CCCCC1,nt,37.4*,-4.6,1.4,-0.6,5.5
CC1=CC(=O)C(C2CCCCC2)=C/C1=N\OS(=O)(=O)c1ccccc1,nt,50.6*,2.9,nt,nt,13.1
O=C1CCCC2=C1Sc1ccccc1N2,2.2,36.6*,4.6,13.8,-2.0,17.4
COc1ccc(N2C(=O)CC(N3CCC(O)(c4cccc(C(F)(F)F)c4)CC3)C2=O)cc1 (stereo not drawn),-5.3,61.0*,-2.0,0.0,1.9,-3.1
Clc1ccc(N=c2ssnc2Cl)cc1,-4.4,72.6*,9.1,3.5,-8.1,92.6*
COc1cc(NC(=O)c2cc(Cl)nnc2Cl)cc(OC)c1OC,-8.2,0.9,-5.3,6.7,-1.5,nt
CC(C)N1CCc2c(sc(NC(=O)C(F)F)c2-c2nc3ccccc3s2)C1,nt,28.9*,-1.2,nt,nt,4.7
O=C1N(Cc2ccccc2)CC2(Br)COCOC12O (stereo not drawn),nt,89.9*,4.2,nt,nt,90.8*
COc1ccc(CCn2c(C)cc(C(=O)CSc3nnc(N)s3)c2C)cc1,-1.1,nt,nt,-2.7,-3.8,nt
CC(C(O)c1cc(=O)c(OCc2ccccc2)co1)[N+](=O)[O-] (stereo not drawn),nt,3.2,7.9,10.8,4.2,nt
CC(=O)Nc1sc2c(c1-c1nc3ccccc3s1)CCN(C(C)C)CC2,nt,36.9*,4.2,nt,nt,11.3
COC(=O)CCSCC(=O)Nc1cc(C)on1,-1.9,2.3,3.1,3.4,-1.8,nt
O=c1[nH]c2cc3c(cc2cc1CN(Cc1cccs1)Cc1nnnn1Cc1ccco1)OCCO3,-1.1,57.6*,3.8,6.7,0.9,33.4*
O=C(NC(Cc1c[nH]c2ccccc12)C(=O)OCC(=O)c1cccc2ccccc12)c1cccs1 (stereo not drawn),-17.8,50.3*,-20.9,-2.0,1.9,-0.7
Nc1cccc2c1C(=O)N(CC(=O)NC13CC4CC(CC(C4)C1)C3)C2=O,-6.5,1.8,-2.5,6.5,-4.2,nt
COc1cc(N=c2ssnc2Cl)cc(OC)c1OC,-9.4,97.3*,11.3,-6.3,-0.5,90.0*
CCOc1ccc2nc(NC(=O)Nc3ccccc3)sc2c1,-3.8,-1.9,4.3,7.9,-6.1,nt
COc1ccc(N=C2C(=O)N3CCCc4cccc2c43)cc1,-9.3,3.6,5.4,2.7,-1.0,nt
COc1ccc(CN2C(=O)Cc3c2nc(N)c2c(N)nc(N4CCOCC4)c(C#N)c32)cc1,2.0,25.1*,0.9,10.1,-6.3,13.1
